≈ marks a conversion by molar mass, not a printed value. Calls of active or inactive are those of the source.
Tests used:
Staphylococcus aureus [1] = assay: Antibacterial activity against methicillin resistant Staphylococcus aureus 123 assessed as inhibition of bacterial growth incubated for 18 to 20 hrs by CLSI protocol based broth microdilution method; assay type: functional; conditions: time 18-20 hrs
Procedure, shortened: (§1)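 Broth microdilution against staphylococcal clinical isolates. Each strain was prepared as a 0.5 McFarland suspension and diluted in cation-adjusted Mueller Hinton broth to ~5 × 10^5 CFU mL−1. Serial dilutions of test agents in DMSO stock were incubated with the bacteria, and the MIC was recorded.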

Staphylococcus aureus [2] = assay: Antibacterial activity against methicillin resistant Staphylococcus aureus 385 assessed as inhibition of bacterial growth incubated for 18 to 20 hrs by CLSI protocol based broth microdilution method; assay type: functional; conditions: time 18-20 hrs; procedure, shortened: as §1
Staphylococcus aureus [3] = assay: Antibacterial activity against methicillin resistant Staphylococcus aureus 386 assessed as inhibition of bacterial growth incubated for 18 to 20 hrs by CLSI protocol based broth microdilution method; assay type: functional; conditions: time 18-20 hrs; procedure, shortened: as §1
Staphylococcus aureus [4] = assay: Antibacterial activity against vancomycin resistant Staphylococcus aureus 10 assessed as inhibition of bacterial growth incubated for 18 to 20 hrs by CLSI protocol based broth microdilution method; assay type: functional; conditions: time 18-20 hrs; procedure, shortened: as §1
Staphylococcus aureus [5] = assay: Antibacterial activity against methicillin sensitive Staphylococcus aureus 107 assessed as inhibition of bacterial growth incubated for 18 to 20 hrs by CLSI protocol based broth microdilution method; assay type: functional; conditions: time 18-20 hrs; procedure, shortened: as §1
Staphylococcus aureus [6] = assay: Antibacterial activity against methicillin sensitive Staphylococcus aureus 6538 assessed as inhibition of bacterial growth incubated for 18 to 20 hrs by CLSI protocol based broth microdilution method; assay type: functional; conditions: time 18-20 hrs; procedure, shortened: as §1
Streptococcus pneumoniae = assay: Antibacterial activity against Streptococcus pneumoniae 700677 assessed as inhibition of bacterial growth incubated for 18 to 20 hrs by CLSI protocol based broth microdilution method; assay type: functional; conditions: time 18-20 hrs
Procedure, shortened: (§2)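 Streptococci were diluted from a 0.5 McFarland suspension in cation-adjusted Mueller Hinton broth with 5% lysed horse blood. They were incubated with serial dilutions of test agent in broth microdilution, and the MIC was recorded.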

Streptococcus pyogenes = assay: Antibacterial activity against Streptococcus pyogenes MGAS 1882 assessed as inhibition of bacterial growth incubated for 18 to 20 hrs by CLSI protocol based broth microdilution method; assay type: functional; conditions: time 18-20 hrs; procedure, shortened: as §2
Enterococcus faecalis = assay: Antibacterial activity against Enterococcus faecalis 51299 assessed as inhibition of bacterial growth incubated for 18 to 20 hrs by CLSI protocol based broth microdilution method; assay type: functional; conditions: time 18-20 hrs
Procedure, shortened: (§3)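 Enterococci and L. monocytogenes were diluted from a 0.5 McFarland suspension in TSB. They were incubated with serial dilutions of test agent in broth microdilution, and the MIC was recorded.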

Listeria monocytogenes = assay: Antibacterial activity against Listeria monocytogenes 19111 assessed as inhibition of bacterial growth incubated for 18 to 20 hrs by CLSI protocol based broth microdilution method; assay type: functional; conditions: time 18-20 hrs; procedure, shortened: as §3
Staphylococcus aureus [7] = assay: Antibacterial activity against methicillin resistant Staphylococcus aureus 123 assessed as inhibition of bacterial growth at 0.5 ug/ml incubated for 18 to 20 hrs by CLSI protocol based broth microdilution method; assay type: functional, organism-based; conditions: dose 0.5 µg/ml, time 18-20 hrs
Staphylococcus aureus [8] = assay: Antibacterial activity against methicillin resistant Staphylococcus aureus 384 assessed as inhibition of bacterial growth at 0.5 ug/ml incubated for 18 to 20 hrs by CLSI protocol based broth microdilution method; assay type: functional, organism-based; conditions: dose 0.5 µg/ml, time 18-20 hrs
Staphylococcus aureus [9] = assay: Antibacterial activity against methicillin resistant Staphylococcus aureus 119 assessed as inhibition of bacterial growth at 0.5 ug/ml incubated for 18 to 20 hrs by CLSI protocol based broth microdilution method; assay type: functional, organism-based; conditions: dose 0.5 µg/ml, time 18-20 hrs
Staphylococcus aureus [10] = assay: Antibacterial activity against methicillin resistant Staphylococcus aureus 385 assessed as inhibition of bacterial growth at 0.5 ug/ml incubated for 18 to 20 hrs by CLSI protocol based broth microdilution method; assay type: functional, organism-based; conditions: dose 0.5 µg/ml, time 18-20 hrs
Staphylococcus aureus [11] = assay: Antibacterial activity against vancomycin resistant Staphylococcus aureus 10 assessed as inhibition of bacterial growth at 0.5 ug/ml incubated for 18 to 20 hrs by CLSI protocol based broth microdilution method; assay type: functional, organism-based; conditions: dose 0.5 µg/ml, time 18-20 hrs
Staphylococcus aureus [12] = assay: Antibacterial activity against vancomycin resistant Staphylococcus aureus 9 assessed as inhibition of bacterial growth at 0.5 ug/ml incubated for 18 to 20 hrs by CLSI protocol based broth microdilution method; assay type: functional, organism-based; conditions: dose 0.5 µg/ml, time 18-20 hrs
Staphylococcus aureus [13] = assay: Antibacterial activity against methicillin sensitive Staphylococcus aureus 107 assessed as inhibition of bacterial growth at 0.5 ug/ml incubated for 18 to 20 hrs by CLSI protocol based broth microdilution method; assay type: functional, organism-based; conditions: dose 0.5 µg/ml, time 18-20 hrs
Procedure, shortened: (§4)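 Staphylococcal and E. coli strains were diluted from a 0.5 McFarland suspension in cation-adjusted Mueller Hinton broth to ~5 × 10^5 CFU mL−1. They were incubated with serial dilutions of test agent in broth microdilution, and the MIC was recorded.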

Staphylococcus aureus [14] = assay: Antibacterial activity against methicillin sensitive Staphylococcus aureus 6538 assessed as inhibition of bacterial growth at 0.5 ug/ml incubated for 18 to 20 hrs by CLSI protocol based broth microdilution method; assay type: functional, organism-based; conditions: dose 0.5 µg/ml, time 18-20 hrs; procedure, shortened: as §4
[15] = Hemolytic activity in rabbit erythrocytes at 32 to 64 ug/ml incubated for 30 mins by absorbance based assay; assay type: toxicity, cell-based, Oryctolagus cuniculus; conditions: erythrocyte, 0.5 h, dose 32-64 µg/ml
Procedure, shortened: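 Rabbit erythrocytes were washed three times in PBS pH 7.4 and adjusted to A540 0.8. They were mixed 1:1 with compound (final 16, 32, 64 μg mL−1) for 30 min at 37 °C. After centrifugation at 13 000 × g for 5 min, supernatant A540 was read as % of 1% Triton X-100 complete hemolysis. PBS served as negative control. Each concentration was run twice.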

Staphylococcus aureus [16] = assay: Induction of drug resistance in methicillin resistant Staphylococcus aureus NRS384 USA300 assessed as change in MIC measured after 4 passages by broth microdilution method; assay type: functional, organism-based
Procedure, shortened: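 Multi-step resistance in MRSA USA300 over 14 consecutive passages, with rifampicin as the control antibiotic. The MIC was determined by broth microdilution at each passage. Resistance was defined as a greater than four-fold rise over the initial MIC.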

Staphylococcus aureus [17] = assay: Post antibiotic effect against methicillin resistant Staphylococcus aureus NRS384 USA300 assessed as time required for 1 log10 increase in CFU at 5 times of MIC incubated for 2 hrs followed by replacement with drug free medium and measured after 18-24 hrs; assay type: functional
Procedure, shortened: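 MRSA USA300 at ~10^6 CFU mL−1 was exposed for 2 h to 5× MIC of test agent, with vancomycin or DMSO as controls. Drug was removed by 1:1000 dilution in fresh TSB. Cultures were incubated at 37 °C with 180 rpm shaking and sampled hourly for 8 h, with viable counts on MSA read after 18–24 h. PAE = T − C, where T and C are the times for a 1 log10 rise in the test and control cultures.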

Staphylococcus aureus [18] = assay: (§5) Antibacterial activity against methicillin resistant Staphylococcus aureus NRS384 USA300 infected in Balb/c mouse model of skin infection assessed as healing administered topically twice daily for three consecutive days from day 4 to 6 and measured 24 hrs post last dose; assay type: functional, organism-based; conditions: route top, time 4.0 day
Procedure, shortened: (§6)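 Mice were anesthetized with 2,2,2-tribromoethanol and injected subcutaneously with 100 μL containing 2 × 10^9 CFU MRSA USA300 in 0.5% HPMC in saline. Topical treatment used a petroleum jelly vehicle, with a fusidic acid positive control. Lesions were photographed 24 h after the last dose. A ~1.5 cm2 skin patch (homogenized in 1 mL saline) and the spleen (in 0.5 mL) were serially diluted and plated on MSA at 37 °C overnight for CFU.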

Staphylococcus aureus [19] = assay: as §5, with “reduction in bacterial burden in spleen” for “healing”; assay type: functional; conditions: route top; time 4 day; procedure, shortened: as §6

## C/C(=N\NC(=N)N)c1ccc(NC(=O)Nc2ccc(C#Cc3ccccc3)cc2)cc1
Staphylococcus aureus [1]
  MIC: 0.5 µg/mL (≈ 1.22 µM)
Staphylococcus aureus [2]
  MIC: 0.5 µg/mL (≈ 1.22 µM)
Staphylococcus aureus [3]
  MIC: 0.5 µg/mL (≈ 1.22 µM)
Staphylococcus aureus [4]
  MIC: 0.5 µg/mL (≈ 1.22 µM)
Staphylococcus aureus [5]
  MIC: 0.5 µg/mL (≈ 1.22 µM)
Staphylococcus aureus [6]
  MIC: 0.5 µg/mL (≈ 1.22 µM)
Streptococcus pneumoniae
  MIC: 0.5 µg/mL (≈ 1.22 µM)
Streptococcus pyogenes
  MIC: 0.5 µg/mL (≈ 1.22 µM)
Enterococcus faecalis
  MIC: 0.5 µg/mL (≈ 1.22 µM)
Listeria monocytogenes
  MIC: 0.5 µg/mL (≈ 1.22 µM)
Staphylococcus aureus [7]
  Activity: Active
Staphylococcus aureus [8]
  Activity: Active
Staphylococcus aureus [9]
  Activity: Active
Staphylococcus aureus [10]
  Activity: Active
Staphylococcus aureus [11]
  Activity: Active
Staphylococcus aureus [12]
  Activity: Active
Staphylococcus aureus [13]
  Activity: Active
Staphylococcus aureus [14]
  Activity: Active
[15]
  Activity: Toxic
Staphylococcus aureus [16]
  Activity: inactive
Staphylococcus aureus [17]
  Time: 5 h
Staphylococcus aureus [18]
  Activity: Active
Staphylococcus aureus [19]
  Activity: >1 log10CFU/ml
